Series [1] relates to Mus musculus. Put plainly: Antinociceptive activity in ip dosed Swiss mouse assessed as inhibition of acetic acid-induced writhing response at 3 mg/kg, ip administered 30 mins prior to acetic acid challenge measured for 20 mins relative to vehicle-treated control. It counts as functional, organism-based. In outline:
(§1)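 Mice dosed i.p. with compound or vehicle 15 min before testing, or with indomethacin 3 mg/kg i.p. 30 min before. After 15 min habituation in an enclosure, 0.9% acetic acid given i.p. (1 ml/0.1 kg) and writhes counted for 20 min. Non-responders excluded; n = 4-6; mean ± SD.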
(In general: An intraperitoneal irritant provokes the stretching counted in writhing tests.)

The nature of series [2]: Antiinflammatory activity in human SW1353 cells assessed as inhibition of PMA-induced NF-kappaB activity incubated for 30 mins prior to PMA challenge measured after 8 hrs by luciferase reporter gene assay. In kind it is cell-based. In outline: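 SW1353 cells in DMEM/F12 with 10% FBS, electroporated with NF-κB luciferase plasmid (160 V, one 70-ms pulse), plated at 1.25 × 10⁵ cells/well. After 24 h, graded compound concentrations added 30 min before PMA 70 ng/mL, then 8 h incubation. Luciferase read-out, % inhibition versus vehicle, IC50 from dose curves. Sp-1 reporter served as nonspecific control.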

Series [3] relates to SK-MEL. Put plainly: Cytotoxicity against human SK-MEL cells up to 25 ug/ml after 48 hrs by neutral red assay relative to control. It counts as cell-based. Summed up:
(§2)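 Cells grown in RPMI-1640 with 10% bovine calf serum and amikacin at 37 °C, 5% CO2. Seeded at 25,000 cells/well and grown 24 h, then exposed 48 h to samples diluted in serum-free medium. Viability by Neutral Red; % decrease vs vehicle; IC50 from dose curves. Triplicate runs, mean reported; doxorubicin as positive control.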

The subject of series [4] is SK-OV-3. Put plainly: Cytotoxicity against human SKOV3 cells after 48 hrs by neutral red assay relative to control. It counts as cell-based. The note with it: SK-OV-3, 48 h. In outline: (§3)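 Cells grown in RPMI-1640 with 10% bovine calf serum and amikacin at 37°C, 5% CO₂. Seeded 25,000 cells/well, grown 24 h, then exposed to compounds diluted in serum-free medium for 48 h. Viability by Neutral Red uptake, % decrease versus vehicle control. IC50 from dose curves, triplicate means. Doxorubicin positive control.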

The subject of series [5] is Rattus norvegicus. The experiment in a line: Antiinflammatory activity in albino rat assessed as inhibition of carrageenan-induced paw edema at 30 mg/kg, ip administered 1 hr prior to carrageenan challenge measured 2 hrs after induction of inflammation relative to control. It counts as functional. In outline: (§4)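 Adult albino rats of both sexes, 120–150 g, groups of five, pre-hydrated with 3 ml water orally. Compounds suspended in distilled water with few drops Tween 80, given ip 1 h before subplantar s.c. 1% carrageenan into right hind paw. Paw thickness measured by dial calipers, left paw as control. % inhibition = (1 – Lt/Lc) × 100 versus saline/Tween 80 group.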

The test system of series [6] is Rattus norvegicus. Put plainly: Antiinflammatory activity in albino rat assessed as inhibition of carrageenan-induced paw edema at 30 mg/kg, ip administered 1 hr prior to carrageenan challenge measured 1 hr after induction of inflammation relative to control. In kind it is functional. Summed up:
as §4

Series [7] relates to Rattus norvegicus. Put plainly: Antiinflammatory activity in albino rat assessed as inhibition of carrageenan-induced paw edema at 30 mg/kg, ip administered 1 hr prior to carrageenan challenge measured 3 hrs after induction of inflammation relative to control. It counts as functional. Summed up: as §4
A general note: Carrageenan injected into the paw causes an acute inflammation.

Series [8] concerns KB. The experiment in a line: Cytotoxicity against human KB cells after 48 hrs by neutral red assay relative to control. In kind it is cell-based. Summed up: as §3
Series [9] relates to Mus musculus. Put plainly: Antinociceptive activity in ip dosed Swiss mouse assessed as inhibition of acetic acid-induced writhing response administered 15 mins prior to acetic acid challenge measured for 20 mins relative to vehicle-treated control. In kind it is functional, organism-based. Summed up: as §1
Series [10] has as its system Rattus norvegicus. Put plainly: Antiinflammatory activity in albino rat assessed as inhibition of carrageenan-induced paw edema at 30 mg/kg, ip administered 1 hr prior to carrageenan challenge measured 4 hrs after induction of inflammation relative to control. It counts as functional. In outline:
as §4

The subject of series [11] is Vero. The experiment in a line: Cytotoxicity against African green monkey Vero cells up to 25 ug/ml after 48 hrs by neutral red assay relative to control. It counts as cell-based. The note with it: chlorocebus sabaeus. In outline:
as §2

Series [12] relates to BT-549. The experiment in a line: Cytotoxicity against human BT549 cells after 48 hrs by neutral red assay relative to control. It counts as cell-based. The note with it: BT-549, 48 h. Summed up: as §3
The nature of series [13]: Cytotoxicity against pig LLC-PK11 cells up to 25 ug/ml after 48 hrs by neutral red assay relative to control. In kind it is cell-based, Sus scrofa. The note with it: llc-pk11, 48 h. In outline:
as §2

Series [14] deals with SK-OV-3. The experiment in a line: Cytotoxicity against human SKOV3 cells up to 25 ug/ml after 48 hrs by neutral red assay relative to control. Particulars: sk-ov-3, 48 h. It counts as cell-based. In outline: as §2
In series [15] the test system is SK-MEL. The experiment in a line: Cytotoxicity against human SK-MEL cells after 48 hrs by neutral red assay relative to control. It counts as cell-based. In outline:
as §3

Series [16] in a line: Cytotoxicity against pig LLC-PK11 cells after 48 hrs by neutral red assay relative to control. Particulars: Sus scrofa, LLC-PK11, 48 h. In kind it is cell-based. In outline: as §3
Series [17] has as its system BT-549. The experiment in a line: Cytotoxicity against human BT549 cells up to 25 ug/ml after 48 hrs by neutral red assay relative to control. In kind it is cell-based. The note with it: bt-549, 48 h. Summed up: as §2
The test system of a further series is SW1353. The experiment in a line: Antiinflammatory activity in human SW1353 cells assessed as inhibition of PMA-induced NF-kappaB activity up to 25 ug/ml incubated for 30 mins prior to PMA challenge measured after 8 hrs by luciferase reporter gene assay. It counts as cell-based. In outline:
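SW1353 chondrosarcoma cells grown in DMEM/F12 with 10% FBS at 37 °C, 5% CO2. Cells electroporated with an NF-κB luciferase plasmid (50 μg/mL, 160 V, one 70-ms pulse) and plated at 1.25 × 10⁵ cells/well. After 24 h, compound was added 30 min before PMA (70 ng/mL), then 8 h incubation. Luciferase read-out as % inhibition vs vehicle; IC50 from dose curves. Sp-1 served as a counter-screen.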
Background: A reporter such as luciferase makes a cellular process visible.

In series [18] the test system is KB. The experiment in a line: Cytotoxicity against human KB cells up to 25 ug/ml after 48 hrs by neutral red assay relative to control. It counts as cell-based. Summed up: as §2
Series [19] deals with Vero. The experiment in a line: Cytotoxicity against African green monkey Vero cells after 48 hrs by neutral red assay relative to control. It counts as cell-based. The note with it: chlorocebus sabaeus. In outline: as §3

Active and inactive are the calls of the source. No cut-off for these calls is given here.

As usually defined, the IC50 is the midpoint of a concentration-inhibition curve. As usually defined, the inhibition in vivo is the percentage by which the read-out fell short of the control.

Take `COc1ccc2c(c1)c(CC(=O)O)c(C)n2C(=O)c1ccc(Cl)cc1`: the inhibition entry in the series with Mus musculus [1] is “Active”.
For the compound `O=c1sc2ccccc2n1CCCCCCN1CCN(CCCCCCn2c(=O)sc3ccccc32)CC1`, the IC50 in series [2] was 0.41 µM; with SK-OV-3 [4], 24.3 µM; in the series with KB [8], 20.8 µM; in the series on BT-549 [12] it was 24.3 µM. In addition, the Activity entry (in the series on SK-MEL [3]; in the series with Vero [11]; in series [13]) was “Non-toxic” throughout. Besides, the inhibition in vivo at 30 mg/kg with Rattus norvegicus [5] came to 37.5%; in the series with Rattus norvegicus [6], 32.2%; with Rattus norvegicus [7], 39.3%; in the series on Rattus norvegicus [10] it was 36.9%. The inhibition entry in the series on Mus musculus [9] was “Dose-dependent effect”.
Consider `c1ccc2oc(SCCCCN3CCN(CCCCSc4nc5ccccc5o4)CC3)nc2c1`, for which the IC50 in series [2] stood at 1.4 µM; in the series with KB [8], 25 µM; in the series on SK-MEL [15] it was 25 µM; in the series on BT-549 [12], 22.5 µM; in series [16], 23.5 µM. Also, the Activity result with SK-OV-3 [14] and in the series on Vero [11] was “Non-toxic” in each case.
Regarding `O=C(c1ccccc1)c1ccc2n1CCC2C(=O)O` (stereo not given) [KETOROLAC], the inhibition in vivo at 30 mg/kg with Rattus norvegicus [5] was 74.2%; in the series with Rattus norvegicus [6], 70.5%; in the series with Rattus norvegicus [7], 75.4%; in the series with Rattus norvegicus [10], 79.3%.
For the compound `O=c1oc2ccccc2n1CCCCCN1CCN(CCCCn2c(=O)oc3ccccc32)CC1`, the Activity entry (with SK-OV-3 [14]; in the series on SK-MEL [3]; in the series on BT-549 [17]; in the series on KB [18]; in [13]) was “Non-toxic” each time. In the series with SW1353, the inhibition entry is “inactive”. This compound also had a concentration for half-maximal inhibition (IC50) in the series on Vero [19] of 17.6 µM.
Regarding `O=c1oc2ccccc2n1CCCCCN1CCN(CCCCCn2c(=O)oc3ccccc32)CC1`, the figures for the 50% inhibitory concentration (IC50) (in series [2]; in the series with Vero [19]) were 3.43 µM and 19.4 µM, respectively. Besides, the Activity result (in the series on SK-OV-3 [14]; in the series with SK-MEL [3]; in the series on BT-549 [17]; in the series with KB [18]; in [13]) was “Non-toxic” throughout.
As for `O=c1sc2ccccc2n1CCCCCCN1CCN(CCCCn2c(=O)sc3ccccc32)CC1`, the IC50 in [2] was 0.83 µM; with KB [8], 19.5 µM; with SK-MEL [15] it was 14.5 µM; with BT-549 [12], 21.3 µM. Moreover, the Activity result (in the series with SK-OV-3 [14]; with Vero [11]; in series [13]) was “Non-toxic” in each case.
In the case of `c1ccc2sc(SCCCCN3CCN(CCCCSc4nc5ccccc5s4)CC3)nc2c1`, the IC50 amounted to 0.34 µM in [2], 25 µM with KB [8] and 17.5 µM in the series on SK-MEL [15]. Moreover, the Activity entry (in the series with SK-OV-3 [14]; in the series on BT-549 [17]; in the series on Vero [11]; in [13]) was “Non-toxic” each time. The inhibition in vivo at 30 mg/kg in the series with Rattus norvegicus [5] came out at 64.3%; with Rattus norvegicus [6] it was 59.9%; with Rattus norvegicus [7], 63.4%; in the series on Rattus norvegicus [10] it was 47.1%. Besides, the inhibition result with Mus musculus [9] is “Dose-dependent effect”.
Consider `O=c1sc2ccccc2n1CCCCCN1CCN(CCCCCn2c(=O)sc3ccccc32)CC1`, for which the IC50 with SK-OV-3 [4] came out at 25 µM; in the series with SK-MEL [15] it was 19.8 µM; in the series with BT-549 [12], 19.3 µM. The Activity entry (with KB [18]; in the series with Vero [11]; in series [13]) was “Non-toxic” in each case.
In the case of `COc1cccc2c1C(=O)c1c(O)c3c(c(O)c1C2=O)C[C@@](O)(C(=O)CO)C[C@@H]3O[C@H]1C[C@H](N)[C@H](O)[C@H](C)O1` [DOXORUBICIN], the IC50 in the series on SK-OV-3 [4] was determined as 0.2 µM; with KB [8] it was 0.22 µM; in the series on SK-MEL [15], 0.14 µM; in the series with Vero [19], 0.92 µM; in the series on BT-549 [12], 0.17 µM; in series [16], 0.79 µM.
As for `O=c1sc2ccccc2n1CCCCCCN1CCN(CCCCCn2c(=O)sc3ccccc32)CC1`, the 50% inhibitory concentration (IC50) in series [2] was 1.06 µM; with SK-OV-3 [4] it was 25 µM; in the series with Vero [19], 25 µM; with BT-549 [12] it was 19.6 µM. Moreover, the Activity result (in the series on SK-MEL [3]; with KB [18]; in series [13]) was “Non-toxic” throughout. The inhibition in vivo at 30 mg/kg came to 41.1% in the series with Rattus norvegicus [5], 33.9% in the series on Rattus norvegicus [6], 34.7% with Rattus norvegicus [7] and 34.9% in the series with Rattus norvegicus [10].

The values above are taken from ChEMBL document CHEMBL3596194, “Design, synthesis and biological evaluation of bivalent benzoxazolone and benzothiazolone ligands as potential anti-inflammatory/analgesic agents” (Bioorg Med Chem, 2015).
